In the library only some 1.7% were active in any assay of this set; here they are far more common.
SUMO1 PPI mod: modulators of SUMO1 protein-protein interactions, primary screen, biochemical, uHTS | inhibition, % at 20 µM | 360,000 compounds, 0.33% hits | SUMO1 binding to a labelled peptide, TR-FRET, 1 h | Small ubiquitin-related modifier 1 (Homo sapiens), P63165; in the data active means inhibition above about 37%
STEP block: STEP phosphatase inhibitors, primary screen, biochemical, fluorescence intensity, uHTS; Tyrosine-protein phosphatase non-receptor type 5 (Homo sapiens), P54829; recombinant STEP, OMFP fluorogenic substrate; inhibition, % at 20 µM; 360,000 compounds, 0.25% hits;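 active means inhibition at 20 µM, scaled per plate between control wells, above about 37%, limit read from the data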;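 further: 0% = DMSO with enzyme and substrate and 100% = substrate only without enzyme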
Target sequence (P54829 whole entry, looked up): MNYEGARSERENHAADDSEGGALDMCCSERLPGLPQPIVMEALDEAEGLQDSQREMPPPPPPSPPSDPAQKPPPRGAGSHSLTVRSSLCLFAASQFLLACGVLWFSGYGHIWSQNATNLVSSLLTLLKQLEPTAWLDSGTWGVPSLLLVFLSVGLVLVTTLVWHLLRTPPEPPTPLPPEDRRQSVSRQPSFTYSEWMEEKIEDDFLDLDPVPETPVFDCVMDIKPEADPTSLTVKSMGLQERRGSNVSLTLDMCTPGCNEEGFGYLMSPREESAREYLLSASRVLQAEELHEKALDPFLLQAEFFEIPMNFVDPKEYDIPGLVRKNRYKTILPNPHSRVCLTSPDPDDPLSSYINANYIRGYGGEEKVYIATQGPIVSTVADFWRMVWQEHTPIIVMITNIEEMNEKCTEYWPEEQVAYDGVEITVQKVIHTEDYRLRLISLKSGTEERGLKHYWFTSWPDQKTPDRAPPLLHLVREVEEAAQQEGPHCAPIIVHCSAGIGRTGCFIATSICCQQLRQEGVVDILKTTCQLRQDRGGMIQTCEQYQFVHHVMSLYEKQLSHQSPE
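Material: STEP (striatal-enriched tyrosine phosphatase) enzyme, cell-free | Medium: 50 mM Bis-Tris pH 6.0 with 2.5 mM DTT and 0.005% Tween 20 | Read-out: Percent inhibition scaled to no-enzyme and uninhibited-enzyme controls, plate-pattern corrected | Signal: Fluorescence read at 480 nm ex / 540 nm em | Times: 20 min reaction, room temperature, in the dark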
DNMT1 block: human DNMT1 methyltransferase inhibitors, primary screen, biochemical, molecular beacon, fluorescence, HinP1I cleavage, uHTS | 360,000 compounds, 0.83% hits | inhibition (reported as % activation of signal), % at 10 µM | AID 588458, 2011 | DNA (cytosine-5)-methyltransferase 1 (Homo sapiens), P26358; in the data active means inhibition above about 50%
Scp-1 inhibitor: Scp-1 phosphatase inhibitors, primary screen, biochemical, colorimetric, uHTS; 340,000 compounds, 0.88% hits; Carboxy-terminal domain RNA polymerase II polypeptide A small phosphatase 1 (Homo …; Recombinant Scp1, phosphopeptide, malachite green phosphate absorbance; inhibition, % at 20 µM;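 active means inhibition above about 50% at 20 µM, limit read from the data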;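 further: plate controls were DMSO wells with enzyme for no effect and wells lacking enzyme for full effect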
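Test system: SCP-1 catalytic domain; Buffer or medium: Acidic Tris acetate buffer with magnesium and detergent; Also added: Phosphorylated 17-residue peptide substrate; Compound: single 20 µM dose, 1% DMSO; Schedule: enzyme reaction 45 min at room temperature, colour 5 min, stabilisation 30 min; Signal: Phosphate-binding colour reagent, absorbance read at 630 nm.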
LMPTP inh: LMPTP phosphatase inhibitors, primary screen, biochemical, fluorescence intensity, uHTS. Low molecular weight phosphotyrosine protein phosphatase (Homo sapiens), P24666. recombinant LMPTP-A, OMFP fluorogenic substrate. inhibition, % at 20 µM. 360,000 compounds, 0.22% hits. AID 651560, 2012;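 active means compounds that cut the enzyme signal by at least half of the control window in the single-dose screen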;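 further: plate controls were DMSO wells with enzyme plus substrate for no effect and substrate without enzyme for full effect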
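Material: LMPTP-A; amount: 0.625 nM enzyme; doses: single 20 µM dose; times: reaction 50 min, room temperature, dark; technique: fluorescence intensity of OMFP turnover product; benchmarks: no-enzyme and uninhibited controls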
Active calls of the source: *; nt = not tested or not shown; + = active, no number.

SMILES	SUMO1 PPI mod	STEP block	DNMT1 block	Scp-1 inhibitor	LMPTP inh
Cc1ccc(S(=O)(=O)N2CCOCC2)cc1C(=O)Nc1ccc(-c2cn3ccsc3n2)cc1	45*	-2	-5	-8	1
CCOC(=O)C1=C(C)N(CCCCCC(=O)O)C(=O)NC1c1cccc([N+](=O)[O-])c1 (stereo not drawn)	-4	1	92*	-6	-1
Oc1ccc(/C=N/Nc2cc(N3CCCC3)nc(N3CCCC3)n2)cc1	6	10	-8	-12	9
COC(=O)CCCC(=O)Nc1c(F)c(F)c(F)c(F)c1F	6	4	-1	-2	-1
COc1ccc(N2C(=O)C3CCCN3C2c2ccc(C)o2)cc1 (stereo not drawn)	4	-2	3	-1	-1
CCN(c1ccc(NC(=O)c2ccc(N3CCCC3=O)cc2)cc1)C(C)C	0	0	-1	-4	-1
COc1cc(Br)c(C(=O)c2nccc3cc(OC)c(OC)cc23)cc1OC	19	3	92*	-7	5
CC(=O)c1cccc(-c2ccc3c(=O)[nH]c(Nc4ccccc4)cc3c2)c1	34	20	105*	7	19
COc1ccc(C(=O)N/N=C(\C)c2ccc(NC(=O)Cc3ccccc3)cc2)c(OC)c1	47*	1	5	-2	0
O=[N+]([O-])c1cc(/C=N/Nc2nc3ccccc3[nH]2)c(O)cc1O	nt	nt	nt	56*	nt
O=C(COC(=O)c1ccccc1)Nc1ncc([N+](=O)[O-])s1	58*	11	93*	83*	65*
NN1C(=O)/C(=C\c2ccco2)SC1=S	-10	8	52*	0	7
Cc1ccccc1Nc1nnc(SCC(=O)NCC2CCCO2)s1 (stereo not drawn)	2	2	6	-5	-2
COCCNc1nc(NCc2ccccc2OC)c2sccc2n1	0	0	-2	nt	46
O=C(CCCn1c(SCC(=O)c2ccc(O)c(O)c2)nc2ccccc2c1=O)NCC1CCCO1 (stereo not drawn)	6	2	7	-6	51*
N=c1c2c3c(sc2nc2n1CCCCC2)CCCCC3	4	42*	4	-2	0
COc1ccc(/C=N/Nc2cc(C)nc3c(C)cccc23)cc1	-34	3	45	1	31
Clc1nssc1=Nc1ccc(Br)cc1	-12	7	-3	-1	50*
Cc1ccc(C2/C(=C(/O)c3ccccc3)C(=O)C(=O)N2CCN2CCOCC2)o1 (stereo not drawn)	-2	2	-2	-13	-2
COc1ccc(NS(=O)(=O)c2cccc(C(=O)N/N=C/c3ccc(O)cc3)c2)cc1	62*	-3	0	-7	0
O=c1c2c([N+](=O)[O-])cc([N+](=O)[O-])cc2sn1-c1ccc(Br)cc1	-18	0	-15	94*	-1
O=C(COc1ccc2c3c(c(=O)oc2c1)CCC3)Nc1ccccn1	51*	3	-14	-11	0
Cc1ccc(C(C)c2c(C)c([N+](=O)[O-])cc(C)c2[N+](=O)[O-])cn1 (stereo not drawn)	-16	2	0	-5	1
Cc1cc2cc(CNC(=O)Nc3cccc(Cl)c3)ccc2n1C	-45	0	69*	-12	4
CS(=O)(=O)Nc1cccc(NC(=O)C2Cc3c(-c4cccc(F)c4)ccnc3O2)c1 (stereo not drawn)	-3	0	-2	nt	0
SMILES	SUMO1 PPI mod	STEP block	DNMT1 block	Scp-1 inhibitor	LMPTP inh
O=S(=O)(c1cccc(COc2ccc(Cl)cc2Cl)c1)N1CCOCC1	5	-1	-1	-12	4
COc1ccc(Sc2ccc(/C=C3\C(=O)NN(c4ccccc4)C3=O)o2)cc1	7	8	56*	35	4
COc1cc(C(=S)N2CCCC2)ccc1O	14	0	-2	-6	-1
O=C(CCNC(=O)c1ccc([N+](=O)[O-])cc1)Nc1ccc(F)cc1	-27	-2	-1	-5	-1
Cn1c(SCC(=O)Nc2ccc3nc(SCC(=O)N4CCCC4)sc3c2)nnc1-c1ccc(N)cc1	63*	6	24	65*	31
CCn1cc(C(=O)O)c(=O)c2cc(F)c(N3CCN(C(=S)NC(=O)c4ccccc4C)CC3)cc21	11	4	0	-16	64*
O=C1c2c(O)cccc2Cc2cccc(O)c21	2	10	95*	-10	30
CCCCC(=O)Nc1ccc(N2CCN(C(=O)CC)CC2)cc1	-5	1	7	-11	-1
CCOc1ccccc1CNc1ccc(O)cc1	69*	4	17	-4	11
Nc1cccc(C(=O)OCC(=O)Nc2cccc3c2C(=O)c2ccccc2C3=O)c1	19	-3	-10	17	0
Cc1cc(N=NC(=O)c2ccccc2)ccc1O	3	-4	58*	-3	-1
CN(CCCC1CCCC1)C(=O)CC1C(=O)NCCN1Cc1cccc(F)c1F (stereo not drawn)	2	1	-5	-14	0
COCCN1C[C@@H](CO)O[C@@H](n2cnc3c(N(C)C(C)C)ncnc32)C1	-4	-1	-3	nt	0
CN(C)c1ccccc1-c1cc(NC=O)c2ncc(-c3cccc(C(F)(F)F)c3)n2c1	-1	-157	+	nt	-5
CCOC(=O)c1ccccc1NC(=O)CN1CCC(n2nnc3cc(C(F)(F)F)ccc32)CC1	61*	2	5	1	2
COc1ccc(-c2noc(CCCC(=O)N3CCN(c4cc(C)ccc4C)CC3)n2)cc1	42*	7	-3	4	6
Fc1c(F)c(C(F)(F)F)c(F)c(F)c1N/N=C\c1cccs1	41*	-2	-7	-4	2
CC(=O)Nc1ccc(S(=O)(=O)N(C)CC(=O)OCC(=O)N(C)C2CCS(=O)(=O)C2)cc1 (stereo not drawn)	2	0	-7	7	-1
O=C(N/N=C/c1ccco1)c1cc2ccccc2o1	-25	0	1	-5	-1
C=CCN(c1nc(C)cc(OC)n1)S(=O)(=O)c1ccccc1	1	2	-3	0	1
Cc1ccc(NC(=O)CSc2ccc(-c3ccco3)nn2)cc1	-5	-2	-4	-7	-1
CCC(=O)C1CCCN(C(=O)c2ccc(OC)c(OC3CCN(C(C)=O)CC3)c2)C1 (stereo not drawn)	43*	-2	2	-7	-1
Cc1cc(=O)oc2cc(OCC(=O)N/N=C/c3cc([N+](=O)[O-])ccc3O)ccc12	7	94*	20	30	71*

Source: PubChem BioAssay (Sanford-Burnham Center for Chemical Genomics)
